Published values from different studies.
Medium: plasma

| SMILES | host | route | dose | setting | Cmax |
| --- | --- | --- | --- | --- | --- |
| CO[C@H]1CC[C@H](N2C(=O)CNc3ncc(-c4ccc(C(C)(C)O)nc4)nc32)CC1 | human | oral | 7.5 mg | multiple doses, patients | 50.8 ng/mL |
| CCn1c(=O)c(-c2cc(NC(=O)Nc3ccccc3)c(F)cc2Br)cc2cnc(NC)cc21 | human | oral | 200 mg | single dose, patients | 525 ng/mL |
| C[C@@H](Oc1ccc(S(C)(=O)=O)cc1C(=O)N1C[C@@H]2C[C@]2(c2cc(C(F)(F)F)on2)C1)C(F)(F)F | human | oral | 25 mg | fasted, tablet | 219 nM |
| O=C(Nc1c(Cl)cncc1Cl)c1ccc(OC(F)F)c(OCC2CC2)c1 | human | oral | 0.25 mg | single dose, fasted | 6.4 ng/mL |
| CNCc1ccc(-c2[nH]c3cc(F)cc4c3c2CCNC4=O)cc1 | human | oral | 600 mg twice daily | multiple doses, steady state | 8190 nM |
| CC(C)(O)c1ccccc1-c1ccc2[nH]c(/C=C/c3ccc(C(F)(F)F)cc3)nc2c1 | male human | oral | 50 mg | single dose, fasted, healthy volunteers | 160 ng/mL |
| Cn1c(=O)oc2ccc(-c3ccc(C[C@@H](C#N)NC(=O)[C@@H]4CNCCCO4)cc3)cc21 | male human | oral | 65 mg | single dose, healthy volunteers | 1360 nM |
| Oc1cc(O)c2c(c1)O[C@@H](c1ccc(O)c(O)c1)[C@@H](O)C2 | human | oral | 100 mg | single dose | 3.6 ng/mL |
| O=C(O)C[C@H](O)C[C@H](O)/C=C/c1c(C2CC2)nc2ccccc2c1-c1ccc(F)cc1 | human | oral | 2 mg | single dose, fed, healthy volunteers, tablet | 46.5 ng/mL |
| COc1ccc([C@@H]2CN(C(=O)[C@@H](O)CO)C[C@@]2(C)[C@@H](C)O)cc1OC1CN(c2ccc(C)cn2)C1 | human | oral | 30 mg | single dose, healthy volunteers | 669 ng/mL |
| NC(=O)c1cnc2[nH]ccc2c1N[C@@H]1[C@@H]2CC3C[C@H]1C[C@@](O)(C3)C2 | human | oral | 100 mg twice daily | multiple doses, patients | 256 ng/mL |
| CCOc1cc([C@@H](CS(C)(=O)=O)N2C(=O)c3cccc(NC(C)=O)c3C2=O)ccc1OC | human | oral | 30 mg | single dose, healthy volunteers | 278 ng/mL |
| COC(=O)N[C@@H](C)CNc1nccc(-c2cn(C(C)C)nc2-c2cc(Cl)cc(NS(C)(=O)=O)c2F)n1 | human | oral | 50 mg | single dose | 482 ng/mL |
| FC(F)(F)c1ccc(CNc2ccc(Cc3c[nH]c4ncc(Cl)cc34)cn2)cn1 | human | oral | 1200 mg | multiple doses, patients | 8730 ng/mL |
| Cc1ccc(C(=O)N(CCCN)[C@@H](c2oc3cc(Cl)ccc3c(=O)c2Cc2ccccc2)C(C)C)cc1 | human | intravenous | 5 mg/m² | single dose, patients, infusion | 607 ng/mL |
| CCO[C@H]1CCN(Cc2c(OC)cc(C)c3[nH]ccc23)[C@H](c2ccc(C(=O)O)cc2)C1 | human | oral | 25 mg | multiple doses, twice daily, patients | 1450 ng/mL |
| CC(C)(C(=O)N1CCOc2c(C#N)cncc2C1)C(F)F | human | oral | 30 mg | single dose, fasted, healthy volunteers | 417 ng/mL |
| CO[C@H]1/C=C\C=C(/C)C(=O)NC2=CC(=O)C(NCCN(C)C)=C(C[C@@H](C)C[C@H](OC)[C@H](O)[C@@H](C)/C=C(\C)[C@@H]1OC(N)=O)C2=O | human | intravenous | 27 mg/m² | patients, infusion | 443 ng/mL |

| SMILES | host | route | dose | setting | Cmax |
| --- | --- | --- | --- | --- | --- |
| CC(C)(Sc1ccncc1-c1ccc(C#N)c2ccccc12)C(=O)O | male human | oral | 40 mg | single dose, fasted, healthy volunteers | 760 ng/mL |
| Cn1cc(-c2ccc(S(=O)(=O)[C@@H]3C[C@@H](C(=O)NC4(C#N)CC4)N(C(=O)C4(C(F)(F)F)CC4)C3)c(C(F)(F)F)c2)cn1 | human | oral | 100 mg | single dose, fed | 946 ng/mL |
| COCCOc1cnc2ccn([C@H](C)c3nnc4c(F)cc(-c5cnn(C)c5)cn34)c(=O)c2c1 | human | oral | 100 mg | multiple doses, once daily, patients | 2300 ng/mL |
| CCOc1cc2ncc(C#N)c(Nc3ccc(OCc4ccccn4)c(Cl)c3)c2cc1NC(=O)/C=C/[C@H]1CCCN1C | human | oral | 80 mg | single dose | 26.5 ng/mL |
| CC(C)n1cc(C#N)c2cc(-n3cc(C(=O)O)cn3)ccc21 | human | oral | 50 mg | single dose, fasted, healthy volunteers | 1440 ng/mL |
| N#CN1C[C@H](n2nc(-c3ccc(Oc4ccc(Cl)cn4)cc3)c(C(N)=O)c2N)CCC12CC2 | human | oral | 600 mg | fasted | 1060 ng/mL |
| CO[C@@H]1[C@H](OC(=O)N2CC(CCN3CCOCC3)C2)CC[C@]2(CO2)[C@H]1[C@@]1(C)O[C@@H]1CC=C(C)C | human | subcutaneous | 0.6 mg | single dose, healthy volunteers | 2.28 ng/mL |
| C#Cc1cccc(Nc2ncnc3cc(OCCOC)c(OCCOC)cc23)c1 | human | oral | 100 mg | patients | 1820 nM |
| CS(=O)(=O)CCNCc1ccc(-c2ccc3ncnc(Nc4ccc(OCc5cccc(F)c5)c(Cl)c4)c3c2)o1 | human | oral | 900 mg | multiple doses, twice daily, steady state, patients | 3570 ng/mL |
| C/C(=C\c1csc(C)n1)[C@@H]1C[C@@H]2O[C@]2(C)CCC[C@H](C)[C@H](O)[C@@H](C)C(=O)C(C)(C)[C@@H](O)CC(=O)N1 | human | intravenous | 15 mg/m² | patients | 89.6 ng/mL |
| Nc1cc(C(F)(F)F)c(-c2cc(N3CCOCC3)nc(N3CCOCC3)n2)cn1 | human | oral | 100 mg/day | patients | 1080 ng/mL |
| CCCCC1=NC2(CCCC2)C(=O)N1Cc1ccc(-c2ccccc2S(=O)(=O)Nc2noc(C)c2C)c(COCC)c1 | human | oral | 200 mg | single dose, fed, healthy volunteers | 6280 ng/mL |
| NS(=O)(=O)NCCNc1nonc1C(=NO)Nc1ccc(F)c(Br)c1 | human | oral | 600 mg | multiple doses, twice daily, steady state, patients | 4820 nM |
| CCc1nc2c(C)cc(N3CCN(CC(=O)N4CC(O)C4)CC3)cn2c1N(C)c1nc(-c2ccc(F)cc2)c(C#N)s1 | human | oral | 600 mg | single dose, fasted, healthy volunteers | 5800 ng/mL |
| C[C@@]1(c2cc(NC(=O)c3ccc(C#N)cn3)ccc2F)C=CSC(N)=N1 | human | oral | 150 mg | single dose | 906 ng/mL |
| COc1cc(C(=O)NC2CCN(C)CC2)c(F)cc1Nc1ncc(C(F)(F)F)c(Oc2cccc3c2C(=O)N(C)C3)n1 | human | oral | 10 mg | multiple doses, once daily, steady state, patients | 59.2 nM |
| CC(=O)Oc1ccccc1C(=O)O | human | oral | 650 mg | healthy volunteers | 3480 ng/mL |
